# Calls of active or inactive are those of the source.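 Rule for the calls, unless noted: active = viability at or under a set limit in both replicates, limit being median viability minus 3 SD (cut at about 48% in these data, passing the limit was not always enough); inconclusive = at or under the limit in just one replicate; inactive = at or above the limit in both replicates.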
# What was measured:
# [1] = reducers of endogenous Her2 protein level, primary screen, SKBR3 breast tumor cells, AlphaScreen, ATP viability (AID 461;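 active = Her2 level under about 52% in both replicate screens, with viability over 70% of control, limit read from the data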;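 for Her2 level: lower value means less Her2 protein in the cells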;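 for viability: percent of carrier control wells set as 100% viability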); conditions: 18-24 h, measured here: SKBR3 viability, ATP luminescence, at 10 µM
# [2] = target: Receptor tyrosine-protein kinase erbB-2 (Homo sapiens) (UniProt P04626); test: as above; conditions: 18-24 h, at 10 µM, stronger effect = lower value
# Receptor tyrosine-protein kinase erbB-2 (Homo sapiens), sequence (P04626 whole entry, looked up): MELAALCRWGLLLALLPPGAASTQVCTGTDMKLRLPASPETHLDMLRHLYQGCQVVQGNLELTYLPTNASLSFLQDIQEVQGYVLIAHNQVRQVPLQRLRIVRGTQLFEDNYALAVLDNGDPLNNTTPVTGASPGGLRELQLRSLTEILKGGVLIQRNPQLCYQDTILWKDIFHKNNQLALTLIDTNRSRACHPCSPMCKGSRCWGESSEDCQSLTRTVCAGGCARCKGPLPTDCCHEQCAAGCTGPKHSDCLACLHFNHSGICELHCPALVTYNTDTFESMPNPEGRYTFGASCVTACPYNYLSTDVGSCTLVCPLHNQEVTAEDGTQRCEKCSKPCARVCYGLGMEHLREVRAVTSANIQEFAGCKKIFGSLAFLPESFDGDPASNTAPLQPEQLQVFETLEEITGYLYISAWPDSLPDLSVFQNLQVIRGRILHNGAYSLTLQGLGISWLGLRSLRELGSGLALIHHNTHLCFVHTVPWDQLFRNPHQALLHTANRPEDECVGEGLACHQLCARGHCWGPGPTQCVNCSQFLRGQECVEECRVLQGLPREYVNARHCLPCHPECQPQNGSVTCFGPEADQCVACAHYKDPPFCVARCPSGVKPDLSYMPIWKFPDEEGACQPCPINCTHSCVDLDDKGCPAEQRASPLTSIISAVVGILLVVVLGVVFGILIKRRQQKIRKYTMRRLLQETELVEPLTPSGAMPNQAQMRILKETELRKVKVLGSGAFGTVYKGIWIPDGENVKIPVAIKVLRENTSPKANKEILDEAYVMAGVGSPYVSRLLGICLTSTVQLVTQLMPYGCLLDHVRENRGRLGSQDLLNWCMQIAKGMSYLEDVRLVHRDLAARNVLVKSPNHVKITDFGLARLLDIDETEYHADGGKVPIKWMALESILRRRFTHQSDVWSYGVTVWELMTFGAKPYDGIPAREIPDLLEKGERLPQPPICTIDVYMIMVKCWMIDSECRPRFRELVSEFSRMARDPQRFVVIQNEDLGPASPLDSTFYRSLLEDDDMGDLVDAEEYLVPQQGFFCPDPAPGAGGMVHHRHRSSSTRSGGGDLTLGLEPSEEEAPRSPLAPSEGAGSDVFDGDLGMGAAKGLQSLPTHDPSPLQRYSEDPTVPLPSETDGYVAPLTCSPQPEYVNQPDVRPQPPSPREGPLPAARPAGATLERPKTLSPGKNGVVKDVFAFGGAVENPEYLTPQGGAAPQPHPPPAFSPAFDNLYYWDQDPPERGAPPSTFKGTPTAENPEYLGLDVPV
# [3] = SK-BR-3 cell growth inhibitors, pilot screen, 24 h, human (AID 572;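 active = viability at or below 10% of carrier control in both of two separate runs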;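 note: compound exposure lasted between 18 and 24 h rather than exactly 24 h; 100% = carrier-treated control wells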); conditions: SK-BR-3 viability, CellTiter-Glo luminescence, at 10 µM, stronger effect = lower value
# [4] = HUVEC growth inhibition – cell-based, human, primary screen (AID 575;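 active = viability at or below 30% in both replicate assays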;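 note: 100% = median of untreated cell wells with 0.1% DMSO on each plate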); conditions: HUVEC proliferation, CellTiter-Glo luminescence, 72 h; at 10 µM; stronger effect = lower value
# Outline: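 System: primary human umbilical vein endothelial cells; Quantity: 1250 endothelial cells in each well; Buffer or medium: supplemented EBM, 2% fetal bovine serum; Doses: one dose, 10 µM final, 0.1% DMSO; Incubation: 72 h compound incubation; Technique: ATP-based CellTiter-Glo luminescent read; Evaluation: percent of median DMSO-control luminescence; Controls: vehicle and MePR control wells.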
# [5] = growth inhibitors of H69AR lung tumor, primary screen, human, duplicate replicates (AID 580); conditions: H69AR lung tumor cells viability, ATP luminescence, 72 h; at 10 µM; stronger effect = lower value;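 note: 100% = mean luminescence of untreated wells and 0% = no signal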
# [6] = reversal of MRP1-mediated doxorubicin resistance, pilot screen, H69AR cells, doxorubicin co-treatment (AID 601;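 active = viability loss from added drug above about 55%, and viability with drug at most 40%, in both replicates, limit read from the data, passing the limit was not always enough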); conditions: CellTiter-Glo, 72 h, at 10 µM; for differential viability (reversal): stronger effect = higher value
# [7] = 384-well plate pilot, post-Golgi transport modulator project, inhibition of yeast transport mutant growth (AID 636; in the data active = inhibition above about 31%); conditions: absorbance 615 nm, about 18 h, stronger effect = higher value
# [8] = growth suppression of yeast trafficking mutant, preliminary HTS, modulators of trafficking downstream of Golgi apparatus project, 1536-format plate, OD 615 nm (AID 637; in the data active = inhibition above about 30%); conditions: yeast transport mutant growth, absorbance 615 nm, 18 h; stronger effect = higher value
# [9] = H69AR cells + 2 uM doxorubicin, measured here: viability with 2 uM doxorubicin, stronger effect = lower value
# [10] = H69AR cells, compound alone cytotoxicity
SMILES,viability [1] [%],Her2 level [2],viability [3],viability [4],viability [5],differential viability (reversal) ([6]; H69AR cells + 2 uM doxorubicin),"viability [6, 9] [%]","viability [6, 10] [%]",inhibition [7],inhibition [8]
O=C(Nc1cc(Cl)ccc1Cl)c1noc2c1CCCC2,87.5,90.5% (inactive),87.5% (inactive),63.5% (inactive),83.5% (inactive),-3.4% (inactive),86.9,83.5,-0.51% (inactive),-5.5% (inactive)
COc1ccc(-c2noc(CCCC(=O)O)n2)cc1,130,91.5% (inactive),130% (inactive),97.1% (inactive),95% (inactive),5.04% (inactive),89.9,95,-6.4% (inactive),5.08% (inactive)
O=S(=O)(Cc1ccccc1)N1CCCCCC1,93,83.5% (inactive),93% (inactive),96.1% (inactive),101% (inactive),2.14% (inactive),98.8,101,-5.81% (inactive),2.3% (inactive)
Fc1ccc(C(c2nnnn2Cc2ccco2)N2CCN(C3CCCCC3)CC2)cc1 (stereo not given),67,86.5% (inactive),67% (inactive),92.5% (inactive),94.1% (inactive),5.67% (inactive),88.5,94.1,2% (inactive),21.9% (inactive)
CCCCOc1ccc(-c2nnn(CC(=O)Nc3ncc(CC(=O)OCC)s3)n2)cc1,122,100% (inactive),122% (inactive),74.5% (inactive),84% (inactive),-4.45% (inactive),88.4,84,-7.11% (inactive),-1.59% (inactive)
Cc1cc(C(=O)OCC(=O)N2c3ccccc3CC2C)c(C)o1 (stereo not given),90.5,86.5% (inactive),90.5% (inactive),101% (inactive),100% (inactive),9.63% (inactive),90.8,100,-4.05% (inactive),-4.75% (inactive)
Cc1cc(C)n(CCc2nc(-c3cccs3)cs2)n1,93,88% (inactive),93% (inactive),106% (inactive),104% (inactive),25.3% (inactive),79.2,104,-2.6% (inactive),-0.48% (inactive)
COCCNC(=O)CC(NS(=O)(=O)c1ccc(NC(C)=O)cc1)C(C)C (stereo not given),97,122% (inactive),97% (inactive),81.2% (inactive),95.1% (inactive),11.4% (inactive),83.7,95.1,-4.74% (inactive),5% (inactive)
CC1(C)Cc2cccc(OCC(O)CN3CCN(c4ccccn4)CC3)c2O1 (stereo not given),84,94% (inactive),84% (inactive),86.1% (inactive),70.3% (inactive),-17.7% (inactive),88,70.3,-3.38% (inactive),-7.3% (inactive)
CC1=C(C(=O)NC2CCCC(C)C2C)C2(CCCCC2)OC1=O (stereo not given),118,100% (inactive),118% (inactive),97.6% (inactive),95.8% (inactive),8.08% (inactive),87.7,95.8,-0.27% (inactive),3.67% (inactive)
COc1ccc(-n2c(Cc3cccn3C)nnc2SCC(=O)Nc2cccc(C)c2C)cc1,88.5,97% (inactive),88.5% (inactive),91.4% (inactive),93.8% (inactive),-2.92% (inactive),96.7,93.8,-0.64% (inactive),-6.67% (inactive)
O=S(=O)(c1cccc2nsnc12)N1CCN(c2ncccn2)CC1,87,96% (inactive),87% (inactive),105% (inactive),86.9% (inactive),-7.98% (inactive),94.9,86.9,-7.16% (inactive),3.61% (inactive)
COc1cccc(-c2noc(-c3cccs3)n2)c1,96.5,87% (inactive),96.5% (inactive),75.1% (inactive),81.5% (inactive),-29.2% (inactive),111,81.5,2.08% (inactive),-4.29% (inactive)
CCSc1nnc(NC(=O)C(CC)(C(F)(F)F)C(F)(F)F)s1,79.5,120% (inactive),79.5% (inactive),68.9% (inactive),74% (inactive),0.58% (inactive),73.4,74,0.41% (inactive),33.3% (active)
CCOC(=O)c1cc(-c2ccco2)nc2c1c(C)nn2CCC#N,96,101% (inactive),96% (inactive),98% (inactive),68.3% (inactive),-16.2% (inactive),84.5,68.3,4.05% (inactive),3.97% (inactive)
CCOC(=O)Cn1c(=N)n(CCOc2cccc(C)c2)c2ccccc21,121,106% (inactive),121% (inactive),99.6% (inactive),85.9% (inactive),1% (inactive),84.9,85.9,-6.67% (inactive),-0.79% (inactive)

# Reference: PubChem BioAssay
